For orientation: IC50 means the concentration at which inhibition is half-maximal.

A value given as a limit tells only on which side of the number the result lay.

Experiment [1] has as its system Aorta. Put plainly: Vasorelaxant activity against KCl-induced contraction in Wistar rat aorta. In kind it is functional, tissue-based. Summed up:
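Endothelium-intact aortic rings in physiological solution at 37 °C, gassed with 95% O2/5% CO2 and equilibrated 60 min. Compound added cumulatively (10^-6 to 10^-4 M; 0.3–3 or 0.3–10 µg/mL by solubility) on the plateau of 100 mM KCl depolarizing contraction. Response taken as % of initial KCl contraction. IC50 from sigmoidal fit, 95% CI, 3–6 determinations.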

Another experiment deals with HeLa. Put plainly: Cytotoxicity against human HeLa cells by MTT method. In kind it is cell-based. Summed up: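 HeLa human cervix carcinoma cells; viability by MTT colorimetric assay. Absorbance expressed as percent of control, with camptothecin as positive control. IC50 given as mean ± SEM.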
In general terms: Tetrazolium dyes change colour on reduction, which living cells bring about.

For experiment [2], the system named is Aorta. Put plainly: Vasorelaxant activity against KCl-induced contraction in Wistar rat aorta at 10 ug/ml. In kind it is functional. Details: scale not given: the % may be the effect or the level left. Summed up: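 Rat aortic rings at 37 °C, gassed with 95% O2/5% CO2 and equilibrated 60 min; first contraction with 100 mM KCl depolarizing solution. After washing, rings were preincubated 30 min with compound at 10 µg/mL (max 3 µg/mL if poorly soluble; DMSO ≤0.1% in bath) and KCl contraction repeated. Inhibition versus the control contraction after 40 min incubation; mean ± SEM of n.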

For `C=C[C@@]1(C)CC[C@H]2C(=CC[C@H]3C(C)(C)[C@@H](O)CC[C@]23C)C1` [ISOPIMARANE], the half-maximal inhibitory concentration (IC50) worked out at 46.2 µM in the experiment on Aorta [1] and 87.8 µM in the experiment with HeLa. In the experiment on Aorta [2], this molecule yielded an Activity of 54.6%.

Take `CC1(C)C(=O)CC[C@]2(C)[C@@H]1CC[C@@]13C(=O)C4[C@H](C[C@H]12)[C@]4(C)C3=O`: in the experiment with HeLa, the IC50 was above 150 µM. Further, in the experiment with Aorta [2], the Activity is 84.4%.

Molecule `CC[C@@]1(O)C(=O)OCc2c1cc1n(c2=O)Cc2cc3ccccc3nc2-1` [CAMPTOTHECIN] displayed an IC50 with HeLa of 0.5 µM.

Take `C[C@@]12CC[C@H](O)[C@](C)(CO)[C@H]1CC[C@@]13CC4[C@H](C[C@H]12)[C@]4(C)C3`: the figures for the IC50 with Aorta [1] and in the experiment on HeLa were above 80 µM and 64 µM, respectively.

Molecule `CC1(C)CCC[C@]2(C)[C@H]3CC[C@]4(C)CC(=O)[C@]3(CC[C@@H]12)[C@H]4O` showed an IC50 in the experiment on HeLa of 153 µM. Besides, the Activity with Aorta [2] is given as 40.7%.

With `C[C@@H]1C(=O)[C@]23CC[C@H]4C(C)(C)C(=O)CC[C@]4(C)[C@H]2C[C@@H]1CC3=O`, the IC50 with HeLa was above 150 µM. Further, in the experiment on Aorta [2], the Activity is given as 87.9%.

As to `C[C@@]12CCC(=O)[C@](C)(CO)[C@H]1CC[C@@]13CC4[C@H](C[C@H]12)[C@]4(C)C3`, the values for the concentration for half-maximal inhibition (IC50) in the experiment on Aorta [1] and in the experiment on HeLa were 6.3 µM and 40.4 µM, respectively. The molecule further registered an Activity in the experiment on Aorta [2] of 17%.

In the case of `C/C(=C\CO)CCC[C@H](C)CCC[C@H](C)CCCC(C)C` [TRANS-PHYTOL], the IC50 in the experiment with Aorta [1] is above 80 µM; in the experiment on HeLa, 46.6 µM. Moreover, the Activity in the experiment on Aorta [2] is 81.4%.

For the molecule `C[C@]12CCC(=O)[C@@](C)(CO)[C@@H]1CC[C@]13C(=O)C4[C@@H](C[C@@H]12)[C@]4(C)C3=O`, the Activity with Aorta [2] was 93.1%.

On to `CC1(C)CCC[C@]2(C)[C@H]3C[C@@H]4C5C(=O)[C@]3(CC[C@@H]12)[C@H](I)[C@]54C`, for which, in the experiment on HeLa, the IC50 worked out at 150 µM. In the experiment with Aorta [2], this molecule returned an Activity of 37.4%.

Regarding `CC1(C)CCC[C@]2(C)[C@@H]1CC[C@@]13C(=O)C4[C@H](C[C@H]12)[C@]4(C)C3=O`, the concentration for half-maximal inhibition (IC50) with Aorta [1] came to 5.8 µM; in the experiment on HeLa it was 118 µM. In the experiment on Aorta [2], this molecule gave an Activity of 14.5%.

As to `C=C1[C@H]2CC[C@@]34C(=O)C5[C@H](C[C@H]3[C@]2(C)CC[C@@H]1O)[C@]5(C)C4=O`, the IC50 with HeLa was above 150 µM. In the experiment on Aorta [2], the Activity is reported as 83.9%.

Turning to `C[C@@]1(C(O)CO)CC[C@@H]2C(O)(C1)C(O)C[C@H]1[C@@]2(C)CC[C@H](O)[C@]1(C)CO` (some centres not stated), the IC50 with Aorta [1] was above 80 µM.

With `C[C@@]12CCC(=O)[C@](C)(CBr)[C@H]1CC[C@@]13C(=O)C4[C@H](C[C@H]12)[C@]4(C)C3=O`, the IC50 in the experiment on HeLa was above 150 µM. Further, in the experiment with Aorta [2], the Activity is reported as 71.8%.

For `CC1=CCC[C@]2(C)[C@@H]1CC[C@@]13C(=O)C4[C@H](C[C@H]12)[C@]4(C)C3=O`, in the experiment on HeLa, the half-inhibitory concentration (IC50) was found to be 125 µM.

In the experiment with HeLa, `CC1(C)C(=O)CC[C@@]2(C)[C@H]1CC[C@]13C(=O)C4[C@@H](C[C@@H]12)[C@]4(C)C3=O` had an IC50 above 150 µM. Also, in the experiment on Aorta [2], the Activity is given as 91.4%.

In the case of `C=C1[C@H]2CC[C@@]34C(=O)C5[C@H](C[C@H]3[C@]2(C)CC[C@@H]1Cl)[C@]5(C)C4=O`, the 50% inhibitory concentration (IC50) with Aorta [1] was 9.75 µM; in the experiment on HeLa, above 150 µM. In the experiment with Aorta [2], this molecule displayed an Activity of 28.5%.

With `CO[C@]1(C)[C@@H](Br)CC[C@@]2(C)[C@@H]3C[C@H]4C5C(=O)[C@@]3(CC[C@@H]21)C(=O)[C@]54C`, the concentration for half-maximal inhibition (IC50) in the experiment on Aorta [1] is 12.3 µM; in the experiment on HeLa it was above 150 µM. The Activity in the experiment with Aorta [2] turned out to be 33%.

For the molecule `CC1(C)CCC[C@]2(C)[C@H]3C[C@@H]4C5C(=O)[C@]3(CC[C@@H]12)[C@@H](O)[C@]54C`, the IC50 in the experiment on Aorta [1] was 9.1 µM; with HeLa it was above 150 µM. Further, the Activity with Aorta [2] was found to be 22.1%.

On to `C=C1[C@H]2CC[C@@]34C(=O)C5[C@H](C[C@H]3[C@]2(C)CC[C@@H]1Br)[C@]5(C)C4=O`, for which, in the experiment with HeLa, the IC50 is above 150 µM. Besides, in the experiment with Aorta [2], the Activity is listed as 65.5%.

Turning to `C=C1CCC[C@]2(C)[C@@H]1CC[C@@]13C(=O)C4[C@H](C[C@H]12)[C@]4(C)C3=O`, the figures for the IC50 with Aorta [1] and in the experiment on HeLa were 3.5 µM and 128 µM, respectively. This molecule also came in with an Activity with Aorta [2] of 9.2%.

`C[C@@H]1C[C@@H](O)[C@H]2[C@@](C)(CO)CCC[C@]2(C)[C@@]1(O)CCc1ccoc1` [MARRUBENOL] had an IC50 in the experiment with Aorta [1] of 10 µM. Further, the Activity with Aorta [2] was found to be 7.9%.

As for `CC1(C)CCC[C@]2(C)[C@@H]1CC[C@@]13C(=O)C4[C@H](C[C@@H]21)[C@]4(C)[C@H]3O`, the IC50 was determined as 4.65 µM in the experiment on Aorta [1] and 138 µM in the experiment with HeLa. The Activity in the experiment on Aorta [2] was determined as 17.9%.

As to `CC1(C)C(=O)CC[C@]2(C)[C@@H]1CC[C@@]13C(=O)C4[C@H](C[C@@H]21)[C@]4(C)[C@H]3O`, in the experiment on HeLa, the half-inhibitory concentration (IC50) is above 150 µM. The Activity in the experiment with Aorta [2] was 92.7%.

On to `CC1(C)CCC[C@]2(C)[C@@H]1CC[C@@]13[C@H](O)C[C@](C)(CC[C@@H]21)[C@H]3O`, for which the IC50 in the experiment with HeLa is above 150 µM. In the experiment on Aorta [2], this molecule yielded an Activity of 52.2%.

`C=C1C[C@]23CC[C@H]4C(C)(C)C(=O)CC[C@]4(C)[C@H]2C[C@@H]1CC3=O` yielded a concentration for half-maximal inhibition (IC50) in the experiment with HeLa above 150 µM. Further, the Activity in the experiment on Aorta [2] turned out to be 60.6%.

On to `CC1(C)C(=O)CC[C@@]2(C)[C@@H]3C[C@@H]4[C@@H]5C[C@@]3(CC[C@@H]12)C[C@@]45C`, for which the concentration for half-maximal inhibition (IC50) is above 80 µM in the experiment with Aorta [1] and 33.5 µM with HeLa. In the experiment on Aorta [2], this molecule returned an Activity of 65.6%.

With `CC1(C)[C@H]2CC[C@@]34CC5[C@H](C[C@H]3[C@]2(C)CC[C@@H]1O)[C@]5(C)C4`, the 50% inhibitory concentration (IC50) with Aorta [1] is above 80 µM; in the experiment with HeLa, 25.3 µM. For the same molecule, the Activity with Aorta [2] turned out to be 67.3%.

`CC1(C)C(=O)CC[C@]2(C)[C@H]3C[C@@H]4C5C(=O)[C@]3(CC[C@@H]12)[C@H](I)[C@]54C` showed an IC50 with HeLa above 150 µM. In the experiment on Aorta [2], the Activity is listed as 95.7%.

For the molecule `CC1(C)CCC[C@]2(C)[C@@H]1CC[C@@]13[C@H](O)C4[C@H](C[C@@H]21)[C@]4(C)[C@H]3O`, the IC50 with HeLa was above 150 µM. In addition, the Activity with Aorta [2] turned out to be 73.4%.

For `CC1(C)[C@H](O)CC[C@]2(C)[C@@H]1CC[C@@]13C(=O)C4[C@H](C[C@@H]21)[C@]4(C)[C@H]3O`, the IC50 in the experiment with HeLa was above 150 µM. The Activity in the experiment with Aorta [2] was 90.3%.

In the experiment on HeLa, `CC(C)(C)[Si](C)(C)O[C@@]12CC[C@@]3(C)[C@@H](CC[C@]45C(=O)C6[C@@H](C[C@@H]43)[C@@]6(C)C5=O)[C@]1(C)C2` had a half-inhibitory concentration (IC50) above 150 µM.

In the experiment with HeLa, `CC1(C)C(=O)CC[C@]2(C)[C@H]3C[C@@H]4C5C(=O)[C@]3(CC[C@@H]12)[C@@H](O)[C@]54C` yielded an IC50 above 150 µM. This molecule gave an Activity in the experiment with Aorta [2] of 90%.
